Experimental data from different studies.
Protocols differ between the studies behind these lines.
Medium: plasma

`Cc1cc(S(=O)(=O)NC2CC(N3CCN(CC4CCN(c5cccc6c5n(C)c(=O)n6C5CCC(=O)NC5=O)CC4)CC3)C2)ccc1Nc1ncc(C(F)(F)F)c(N2CCC[C@](C)(O)C2)n1` (stereo partly drawn) has a Vd of 10 L/kg (rat; intravenous; 2 mg/kg).
`Cc1nc(Nc2ncc(C(=O)Nc3c(C)cccc3Cl)s2)cc(N2CC[C@@H](O)C2)n1` gave a Vd of 0.9 L/kg (male Sprague-Dawley rat; intravenous; 1 mg/kg).
`CNC(=O)c1cc(Oc2ccc(NC(=O)Nc3ccc(Cl)c(C(F)(F)F)c3)cc2)ccn1` has a Vd/F of 112 L/kg (male Sprague-Dawley rat; oral; 100 mg/kg; single dose).
With `CC(=O)O[C@@H]1CC[C@@]2(C)[C@@H](CC[C@]3(C)[C@@H]2C(=O)C=C2[C@@H]4[C@@H](C)[C@H](C)CC[C@]4(C)CC[C@]23C)[C@@]1(C)C(=O)O` the Vd/F was 0.28 L/kg (female Wistar rat; oral; 1 mg/kg; single dose).
The Vd of `CNS(=O)(=O)c1ccc(Nc2ncc(C(F)(F)F)c(N3CCC[C@](C)(O)C3)n2)c(C)c1` is reported as 3 L/kg (rat; intravenous; 2 mg/kg).
For `C1=C/COCc2cc(ccc2OCCN2CCCC2)Nc2nccc(n2)-c2cccc(c2)COC/1`, the Vd/F was 192 L (male Sprague-Dawley rat; oral; 36 mg/kg).
The Vd of `Cc1cc(S(=O)(=O)NC2CC(N3CC[C@@H](OC4CN(c5cccc6c5n(C)c(=O)n6C5CCC(=O)NC5=O)C4)[C@H](F)C3)C2)ccc1Nc1ncc(C(F)(F)F)c(N2CCC[C@](C)(O)C2)n1` (stereo partly drawn) is reported as 10 L/kg (rat; intravenous; 2 mg/kg).
For `C[C@H]1Oc2cc(cnc2N)-c2c(nn(C)c2C#N)CN(C)C(=O)c2ccc(F)cc21`, the Vd/F was 19 L/kg (male Sprague-Dawley rat; oral; 50 mg/kg; single dose).
`CCCc1nc2c(C)cc(-c3nc4ccccc4n3C)cc2n1Cc1ccc(-c2ccccc2C(=O)O)cc1` has a Vd/F of 46.1 L/kg (male Sprague-Dawley rat; oral; 8 mg/kg; single dose).
